Test results from ChEMBL document CHEMBL1687759, “Functional selection of hepatitis C virus envelope E2-binding Peptide ligands by using ribosome display” (Antimicrob Agents Chemother, 2010).
Values belong to the compound of their own block, whether it stands above or below them. Activity calls are given as the source filed them. The rule behind the calls is not given here. Where a SMILES comes first, the peptide text is derived from it.

Legend:
[1] = Binding affinity to HCV envelope glycoprotein E2 by surface plasmon resonance assay; design: species or system Hepacivirus hominis
Procedure, shortened: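 Surface plasmon resonance on a Biacore 1000 measured binding of E2 protein to the peptides. K_on and K_off were calculated from the association and dissociation phases of the best-fitted binding curves.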

[2] = system: Hepacivirus hominis; experiment: Inhibition of HCV envelope glycoprotein E2 to human Huh 7.5.1 cells after 1 hr by flow cytometry relative to control
Procedure, shortened: (§1)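 E2 protein (0.25 μg) was preincubated with peptide (250 nM, or a concentration series), 120 nM CD81, 50 IU heparin, or combinations in 100 μl PBS for 1 h at 37°C. The mix was added to 1 × 10⁶ Huh-7.5.1 cells for 30 min at 37°C. Cell-bound E2 was stained with anti-E2 polyclonal and PE anti-rabbit IgG and measured by flow cytometry. Percent inhibition was calculated (means ± SEM, 3–4 experiments).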

[3] = system: Hepacivirus hominis; experiment: Inhibition of HCV envelope glycoprotein E2 to human Huh 7.5.1 cells after 1 hr by flow cytometry; procedure, shortened: as §1
[4] = system: Hepatitis C virus; experiment: Antiviral activity against HCV 2a JFH-1 in human Huh 7.5.1 cells assessed as inhibition of viral infection at 100 to 500 nM after 4 hrs by immunofluorescence staining; assay type: functional, organism-based; conditions: Hepacivirus hominis, in the assay text read “after overnight incubation” for “after 4 hrs”
Procedure, shortened: (§2)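 Cells were washed and E2 was read out in two ways. Western blot used anti-E2 with β-actin as the internal control. Immunofluorescence used 4% paraformaldehyde fixation, rabbit anti-E2 with FITC anti-rabbit IgG for 4 h, and PI nuclear stain. Mean fluorescence was measured by confocal microscopy (means ± SEM, three experiments).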

[5] = system: Hepatitis C virus subtype 1a; experiment: Binding affinity to HCV 1a envelope glycoprotein E2
Procedure, shortened: (§3)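 HepG2 cells stably expressing E1E2 of genotypes 1–6 were established by G418 selection, with parental HepG2 as control. E2 of each genotype was detected with the selected peptide (means ± SEM, three independent experiments).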

[6] = system: Hepatitis C virus subtype 2a; experiment: Binding affinity to HCV 2a envelope glycoprotein E2; procedure, shortened: as §3
[7] = system: CT26; experiment: Inhibition of HCV envelope glycoprotein E2 to […] cells expressing CD81 after 1 hr by flow cytometry; assay type: cell-based; conditions: Hepacivirus hominis
[8] = system: Hepacivirus hominis; experiment: Binding affinity to HCV GST-tagged envelope glycoprotein E2 after 1 hr by ELISA
Procedure, shortened: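 Indirect ELISA on wells coated with 0.3 nM E2-GST or GST (4°C, 7 h) and blocked with 2% BSA (37°C, 2 h). Biotin-labelled peptide at various concentrations was added for 30 min at 37°C, then HRP-streptavidin (1:1,000) for 1 h at 37°C. Signal was developed with o-phenylenediamine and read at 450 nm.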

[9] = system: Hepatitis C virus JFH-1; experiment: Binding affinity to HCV 2a JFH-1 viral particle after 1 hr by indirect ELISA
Procedure, shortened: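 Wells were coated with 3 × 10⁵ JFH-1 HCVcc particles per well in carbonate buffer pH 9.6 (7 h, 4°C) and blocked with 1% BSA at 4°C overnight. Control culture medium served as comparison. Biotin-labelled peptide at different concentrations was incubated 30 min at 37°C, followed by HRP-streptavidin (1:1,000) for 1 h at 37°C. Signal was developed with o-phenylenediamine and read at A450 (triplicates; six experiments).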

[10] = system: Hepatitis C virus; experiment: Binding affinity to HCV in virus infected patient serum after 1 hr by sandwich ELISA; conditions: Hepacivirus hominis
Procedure, shortened: (§4)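 Sandwich ELISA with wells coated with 0.3 nM peptide and blocked with 2% BSA at 4°C overnight. Serum (100 μl) from HCV antibody/RNA-positive patients (n = 50) or negative healthy donors (n = 55) was incubated 30 min at 37°C. Captured particles were detected with rabbit anti-E2 polyclonal (1:150, 1 h, 37°C), then HRP-labelled reagent, read at A450, and analysed by a nonparametric method.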

[11] = system: Hepatitis C virus; experiment: Binding affinity to HCV in […] healthy human serum after 1 hr by sandwich ELISA; assay type: cell-free; conditions: Hepacivirus hominis; procedure, shortened: as §4
[12] = system: CT26; experiment: Inhibition of HCV envelope glycoprotein E2 to […] cells expressing SR-B1 after 1 hr by flow cytometry; assay type: cell-based; conditions: Hepacivirus hominis
[13] = system: CT26; experiment: Inhibition of HCV envelope glycoprotein E2 to […] cells expressing CLDN1 after 1 hr by flow cytometry; assay type: cell-based; conditions: Hepacivirus hominis
[14] = system: CT26; experiment: Inhibition of HCV envelope glycoprotein E2 to […] cells expressing OCLN after 1 hr by flow cytometry; assay type: cell-based; conditions: Hepacivirus hominis
[15] = system: Hepatitis C virus; experiment: Antiviral activity against HCV 2a JFH-1 in human Huh 7.5.1 cells assessed as inhibition of viral infection at 100 to 500 nM after 4 hrs by Western blotting; assay type: functional, organism-based; conditions: Hepacivirus hominis; procedure, shortened: as §2
[16] = system: Hepatitis C virus; experiment: Antiviral activity against HCV 2a JFH-1 in human Huh 7.5.1 cells cytoplasm assessed as inhibition of viral infection at 100 to 500 nM after 4 hrs by immunofluorescence staining; assay type: functional, organism-based; conditions: Hepacivirus hominis; procedure, shortened: as §2
[17] = system: Hepatitis C virus; experiment: Antiviral activity against HCV 2a JFH-1 in human Huh 7.5.1 cells cytoplasm assessed as inhibition of viral infection at 100 to 500 nM after 4 hrs by RT-PCR analysis; assay type: functional, organism-based; conditions: Hepacivirus hominis, in the assay text read “after overnight incubation” for “after 4 hrs”
Procedure, shortened: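 Huh-7.5.1 cells (4.5 × 10⁵/well) were co-cultured overnight at 37°C with 200 μl (7 × 10⁷ copies) of JFH-1 HCVcc and peptide at different final concentrations. After washing in DEPC-PBS, total RNA was extracted with Trizol and reverse transcribed. Intracellular HCV RNA was quantified by real-time PCR using 5′ NCR primers and normalized to GAPDH mRNA (means ± SEM, three experiments).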

[18] = system: Hepatitis C virus; experiment: Binding affinity to HCV 1b envelope glycoprotein E2; conditions: Hepatitis C virus subtype 1b; procedure, shortened: as §3
[19] = system: Hepatitis C virus subtype 3a; experiment: Binding affinity to HCV 3a envelope glycoprotein E2; procedure, shortened: as §3
[20] = system: Hepatitis C virus subtype 5a; experiment: Binding affinity to HCV 5a envelope glycoprotein E2; procedure, shortened: as §3
[21] = system: Hepatitis C virus subtype 6a; experiment: Binding affinity to HCV 6a envelope glycoprotein E2; procedure, shortened: as §3
[22] = system: Hepatitis C virus subtype 4a; experiment: Binding affinity to HCV 4a envelope glycoprotein E2; procedure, shortened: as §3
[23] = system: Hepacivirus hominis; experiment: Ratio of binding affinity for HCV 1a envelope glycoprotein E2 to binding affinity for HCV 3a envelope glycoprotein E2; procedure, shortened: as §3
[24] = system: Hepacivirus hominis; experiment: Ratio of binding affinity for HCV 1a envelope glycoprotein E2 to binding affinity for HCV 4a envelope glycoprotein E2; procedure, shortened: as §3
[25] = system: Hepacivirus hominis; experiment: Ratio of binding affinity for HCV 1a envelope glycoprotein E2 to binding affinity for HCV 5a envelope glycoprotein E2; procedure, shortened: as §3
[26] = system: Hepacivirus hominis; experiment: Ratio of binding affinity for HCV 1a envelope glycoprotein E2 to binding affinity for HCV 6a envelope glycoprotein E2; procedure, shortened: as §3
[27] = system: Hepacivirus hominis; experiment: Ratio of binding affinity for HCV 1b envelope glycoprotein E2 to binding affinity for HCV 3a envelope glycoprotein E2; procedure, shortened: as §3
[28] = system: Hepacivirus hominis; experiment: Ratio of binding affinity for HCV 1b envelope glycoprotein E2 to binding affinity for HCV 4a envelope glycoprotein E2; procedure, shortened: as §3
[29] = system: Hepacivirus hominis; experiment: Ratio of binding affinity for HCV 1b envelope glycoprotein E2 to binding affinity for HCV 5a envelope glycoprotein E2; procedure, shortened: as §3
[30] = system: Hepacivirus hominis; experiment: Ratio of binding affinity for HCV 1b envelope glycoprotein E2 to binding affinity for HCV 6a envelope glycoprotein E2; procedure, shortened: as §3
[31] = system: Hepacivirus hominis; experiment: Ratio of binding affinity for HCV 2a envelope glycoprotein E2 to binding affinity for HCV 3a envelope glycoprotein E2; procedure, shortened: as §3
[32] = system: Hepacivirus hominis; experiment: Ratio of binding affinity for HCV 2a envelope glycoprotein E2 to binding affinity for HCV 4a envelope glycoprotein E2; procedure, shortened: as §3
[33] = system: Hepacivirus hominis; experiment: Ratio of binding affinity for HCV 2a envelope glycoprotein E2 to binding affinity for HCV 5a envelope glycoprotein E2; procedure, shortened: as §3
[34] = system: Hepacivirus hominis; experiment: Ratio of binding affinity for HCV 2a envelope glycoprotein E2 to binding affinity for HCV 6a envelope glycoprotein E2; procedure, shortened: as §3

Kd ([1]; read-out: Kd): 50 nM | cell-bound E2 remaining [2]: 32%
SMILES: N=C(N)NCCC[C@H](NC(=O)CNC(=O)[C@H](Cc1ccccc1)NC(=O)CN)C(=O)N[C@@H](Cc1ccc(O)cc1)C(=O)N[C@@H](CCCNC(=N)N)C(=O)N[C@@H](CCCNC(=N)N)C(=O)N[C@@H](Cc1cnc[nH]1)C(=O)NCC(=O)N[C@@H](CO)C(=O)N1CCC[C@H]1C(=O)N[C@@H](Cc1c[nH]c2ccccc12)C(=O)O (H-GFGRYRRHGSPW-OH)

Kd [1]: Not Active | cell-bound E2 remaining [2]: 30%
SMILES: CC[C@H](C)[C@H](NC(=O)[C@@H](NC(=O)[C@H](CC(C)C)NC(=O)[C@@H](NC(=O)[C@H](CO)NC(=O)[C@@H](N)CC(C)C)C(C)C)C(C)C)C(=O)N[C@@H](CO)C(=O)N[C@@H](CCSC)C(=O)N[C@@H](Cc1ccccc1)C(=O)N[C@@H](CC(N)=O)C(=O)N[C@@H](C)C(=O)N[C@H](C(=O)O)C(C)C (H-LSVLVISMFNAV-OH)

Kd ([1]; read-out: Kd): 43 nM | cell-bound E2 remaining [2]: 7% | inhibition [3]: Dose-dependent effect
SMILES: CC[C@H](C)[C@H](NC(=O)[C@H](C)NC(=O)[C@@H](N)CCSC)C(=O)NCC(=O)N1CCC[C@H]1C(=O)N[C@@H](Cc1ccc(O)cc1)C(=O)N1CCC[C@H]1C(=O)N[C@@H](C)C(=O)N[C@@H](CS)C(=O)NCC(=O)N[C@@H](CO)C(=O)NCC(=O)O (H-MAIGPYPACGSG-OH)

Activity [5]: Active | Activity [6]: Active | Kd ([1]; read-out: Kd): 19 nM | Activity [8]: Dose-dependent effect | Activity [9]: Dose-dependent effect | Activity [10]: Active | Activity [11]: inactive | inhibition [3]: Dose-dependent effect | Activity [19]: Active | Activity [20]: Active | Activity [21]: Active | Activity [22]: Active | Ratio [23]: 2 | Ratio [24]: 2 | Ratio [25]: 2 | Ratio [26]: 2 | Ratio [27]: 2 | Ratio [28]: 2 | Ratio [29]: 2 | Ratio [30]: 2 | Ratio [31]: 2 | Ratio [32]: 2 | Ratio [33]: 2 | Ratio [34]: 2
SMILES: CSCC[C@H](NC(=O)[C@@H](NC(=O)[C@H](CC(C)C)NC(=O)[C@@H]1CCCN1C(=O)[C@H](Cc1c[nH]c2ccccc12)NC(=O)[C@H](CC(N)=O)NC(=O)[C@H](CCCNC(=N)N)NC(=O)[C@H](Cc1cnc[nH]1)NC(=O)[C@H](CCCNC(=N)N)NC(=O)[C@H](C)NC(=O)[C@@H](N)CCSC)C(C)C)C(=O)N[C@H](C(=O)O)C(C)C (H-MARHRNWPLVMV-OH)
Activity [4]: Dose-dependent effect | inhibition [7]: Active | inhibition [12]: inactive | inhibition [13]: inactive | inhibition [14]: inactive | Activity [15]: Dose-dependent effect | Activity [16]: Active | Activity [17]: Active | Activity [18]: Active
